According to PubChem BioAssay AID493091 (Sanford-Burnham Center for Chemical Genomics, 2011):
Among all 340,000 compounds or so, about 3,000 (0.88%) were called active. The sample holds actives, similar compounds and a random draw of the others, so the mix is not that of the screen.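 The calls were made as follows: active = inhibition above about 50% at 20 µM (limit read from the data); inactive = the rest.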

Each compound was assayed against Carboxy-terminal domain RNA polymerase II polypeptide A small phosphatase 1 (Homo sapiens) (UniProt Q9GZU7) (assay: inhibition of human SCP1 dephosphorylation activity – biochemical, colorimetric, uHTS, primary screen (AID 493091;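 also: plate controls were DMSO wells with enzyme for no effect and wells lacking enzyme for full effect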)). Settings: Recombinant Scp1, phosphopeptide, malachite green phosphate absorbance; at 20 µM; active compounds read high.
Chain of Carboxy-terminal domain RNA polymerase II polypeptide A small phosphatase 1 (Homo sapiens) (Q9GZU7 76-261 limits assumed): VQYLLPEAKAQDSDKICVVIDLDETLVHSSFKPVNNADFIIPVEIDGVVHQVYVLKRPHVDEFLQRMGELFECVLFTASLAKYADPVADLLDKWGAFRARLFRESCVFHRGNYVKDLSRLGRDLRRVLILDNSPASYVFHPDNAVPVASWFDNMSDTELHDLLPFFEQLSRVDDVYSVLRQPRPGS
How it was run: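 System: truncated SCP-1 phosphatase (76-261aa); medium: Tris acetate buffer pH 5.5 with MgCl2 and Tween-20; incubation: 45 min room-temperature reaction, 5 min colour, 30 min stabiliser; compound: single 20 µM dose, 1% DMSO; reagent: Phosphorylated 17-residue peptide substrate; read-out: % inhibition at 20 µM; technique: colorimetric free-phosphate detection, absorbance 630 nm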
For `Cc1ccc(OCCC(=O)OCC(=O)N2c3ccccc3NC(=O)C2(C)C)cc1`, the inhibition was 3.3% (inactive).
With `COc1ccccc1NC(=O)CCC(=O)OC(C)C(=O)c1ccccc1` (centres undefined) the inhibition was -10.3% (inactive).
`COC(=O)C[n+]1cccc2ccccc21` was tested, and the inhibition was 105% (active).
In the case of `CC(C)CCN1CCC(C)(NC(=O)c2ccccc2)C1=O` (centres undefined), the inhibition is reported as 5.05% (inactive).
With `Cc1ccc(CN2CCN(Cc3cn(C)nc3-c3ccccc3)CC2CCO)o1` (centres undefined) the inhibition was -12.6% (inactive).
In the case of `COc1ccc(N2C(=O)C(CC(=O)Nc3ccc(F)cc3)N(CCc3cccs3)C2=O)cc1` (centres undefined), the inhibition is reported as 0.58% (inactive).
With `COc1ccccc1CNC(=O)c1ccc(CS(=O)(=O)c2ccccc2)o1` the inhibition was -4.06% (inactive).
With `CC(C)c1ccc(C(=O)NCCCc2ccccc2)cc1` the inhibition was -14.7% (inactive).
For `Cc1ccc(C(=O)NNc2ncnc3ccccc23)cc1`, the inhibition was 5.78% (inactive).
In the case of `O=C(COc1ccc(Cl)cc1)Nc1ccccc1CO`, the inhibition is reported as -5.63% (inactive).
For `O=C(N/N=C/c1ccco1)c1csc2c1CCCC2`, the inhibition was 0.11% (inactive).
For `O=C(c1cc(S(=O)(=O)N2CCOCC2)ccc1Cl)N1CCOCC1`, the inhibition was -9.49% (inactive).
With `Cc1cc(C(=O)OCC(=O)NCc2ccco2)c(C)n1-c1ccccc1` the inhibition was 73.1% (active).
For `N#CC1=C(SCc2ccccc2)NC(=O)C(C#N)C12CCCC2` (centres undefined), the inhibition was 68.9% (active).
For `CCn1ncc(CNC(=O)C2(C)CC2(Br)Br)c1C` (centres undefined), the inhibition was -6.32% (inactive).
With `O=C(c1ccc(F)cc1)N1CCCC(C(=O)N2CCCCC2)C1` (centres undefined) the inhibition was -6.52% (inactive).
`Cc1cc(C(=O)OCC(=O)N2c3ccccc3NC(=O)C2(C)C)c(C)n1-c1ccccc1` was tested, and the inhibition was -10.3% (inactive).
`O=C(OCC(=O)N1CCN(C(=O)c2ccco2)CC1)c1ccc(Cl)c(Cl)c1` was tested, and the inhibition was -3.89% (inactive).
In the case of `Cc1coc2cc3oc(=O)c(CCC(=O)O)c(C)c3cc12`, the inhibition is reported as -1.97% (inactive).
In the case of `Nc1nc(NCC(=O)O)nc(N2CCCCCC2)c1[N+](=O)[O-]`, the inhibition is reported as 6.19% (inactive).
`N#Cc1c(-c2cccs2)nc(SCC(=O)c2ccc(Br)cc2)[nH]c1=O` was tested, and the inhibition was 64.9% (active).
For `COc1ccc(NC(=O)c2ccco2)cc1NC(=O)c1ccc(C#N)cc1F`, the inhibition was 6.99% (inactive).
`Cc1nc([N+](=O)[O-])cn1CC(=O)Nc1ccc2c(c1)OCO2` was tested, and the inhibition was -4.74% (inactive).
For `CCOc1ccc(-c2nnn(CC(=O)N3CCN(c4ccc(OC)cc4)CC3)n2)cc1OCC`, the inhibition was -1.29% (inactive).
